Each structure is given as a SMILES string. pIC50: −log10 of the molar value. Active and inactive are the calls of the source. The rule behind the calls is not given here.

Assay [1] has as its target Triosephosphate isomerase, glycosomal (Trypanosoma cruzi) (UniProt P52270). As to the kind of experiment: Inhibition of Trypanosoma cruzi triosephosphate isomerase at 100 uM after 2 hrs. An outline of the steps:
(§1)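 Recombinant E. coli-expressed enzyme, dialyzed into 100 mM triethanolamine/10 mM EDTA pH 7.4, was incubated with compound (DMSO stock) in 100 mM triethanolamine, 10 mM EDTA, pH 7.4, 10% DMSO at 36 °C for 2 h. An aliquot was then assayed for activity (glyceraldehyde 3-phosphate to dihydroxyacetone phosphate, α-glycerol phosphate dehydrogenase-coupled) with 5 ng enzyme. Irreversible inhibition was scored as loss of activity; means of two experiments.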

Assay [2] has the same target. As to the kind of experiment: Inhibition of Trypanosoma cruzi triosephosphate isomerase at 400 uM after 2 hrs. In short, it runs like this: as §1
Assay [3] can be described thus: Selectivity for Trypanosoma cruzi triosephosphate isomerase over human triosephosphate isomerase.
Assay [4] relates to Trypanosoma cruzi. The assay is described as follows: Antiparasitic activity against Trypanosoma cruzi T2 epimastigotes assessed as growth inhibition at 25 uM after 5 days. The class given is functional. Conditions: for inhibition of growth at 25 µM: T2, 120 h, read-out: GI. An outline of the steps: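 Late-log epimastigotes were grown axenically at 28 °C in BHI-tryptose with 5% fetal calf serum and seeded at 2×10^6/mL in medium containing compound (DMSO stock; final DMSO ≤1%, 1% DMSO control). Growth was read as A590 at day 0 and day 5. Inhibition = {1 − [(Ap − A0p)/(Ac − A0c)]} × 100. Means of two experiments.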

Assay [5] concerns Trypanosoma cruzi. As to the kind of experiment: Antiparasitic activity against Trypanosoma cruzi T2 epimastigotes assessed as growth inhibition. The following applies: read-out: ID50 (the source's name). The class given is functional. In short, it runs like this:
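Epimastigotes were cultured at 28 °C in BHI-tryptose plus 5% fetal calf serum and seeded at 2×10^6/mL with increasing compound concentrations (from DMSO stock; final DMSO ≤1%). Growth was followed as A590 against untreated controls. ID50 was the concentration halving absorbance relative to controls. Means of two experiments.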

Sequence of Triosephosphate isomerase, glycosomal (Trypanosoma cruzi) (P52270 whole entry): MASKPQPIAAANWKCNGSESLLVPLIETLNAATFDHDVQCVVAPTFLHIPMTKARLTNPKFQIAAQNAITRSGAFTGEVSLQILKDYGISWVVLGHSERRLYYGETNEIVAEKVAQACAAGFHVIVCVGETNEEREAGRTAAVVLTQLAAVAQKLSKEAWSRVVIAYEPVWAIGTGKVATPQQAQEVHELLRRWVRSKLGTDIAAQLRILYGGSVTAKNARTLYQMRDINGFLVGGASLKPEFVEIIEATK

The inhibition is the drop in the measured response relative to a control, in per cent. As for `O=[N+]([O-])c1ccc(C=Cc2ccc3no[n+]([O-])c3c2)s1`, the results for the inhibition in assay [1] and in assay [2] were 82% and 71%, respectively. In assay [3], the Ratio was greater than 4. Also, in the assay with Trypanosoma cruzi [4], the result was Active.

Take `C/C(=C\c1cccs1)[N+](=O)[O-]`: the pIC50 in the assay with Trypanosoma cruzi [5] is less than 4.60. The inhibition was 53% in assay [1] and 95% in assay [2]. Further, in assay [3], the Ratio is greater than 4. Further, the inhibition of growth at 25 µM in the assay with Trypanosoma cruzi [4] was determined as 14.6%.

On to `O=C1C(=Cc2ccc([N+](=O)[O-])s2)C(=O)N(Cc2ccccc2)S(=O)(=O)N1Cc1ccccc1`, for which the inhibition in assay [1] was found to be 84%; in assay [2], 77%. Besides, in assay [3], the Ratio was greater than 4. Besides, the result in the assay on Trypanosoma cruzi [4] was Active.

Regarding `O=S(=O)(c1ccccc1)c1no[n+]([O-])c1S(=O)(=O)c1ccccc1`, the inhibition in assay [1] amounted to 35%; in assay [2] it was 93%. In addition, the Ratio in assay [3] is greater than 4. For the same compound, the result in the assay on Trypanosoma cruzi [4] was Active.

As for `O=c1cc(-c2ccccc2)oc2ccccc12` [FLAVONE], in the assay on Trypanosoma cruzi [5], the pIC50 was less than 4.60. The inhibition in assay [1] came out at 52%; in assay [2] it was 83%. The Ratio in assay [3] was greater than 4. For the same compound, the inhibition of growth at 25 µM in the assay on Trypanosoma cruzi [4] was 19.1%.

For the compound `O=C1C(=Cc2ccc([N+](=O)[O-])s2)C(=O)N(CCc2ccccc2)S(=O)(=O)N1CCc1ccccc1`, the inhibition worked out at 68% in assay [1] and 82% in assay [2]. Further, in assay [3], the Ratio was greater than 4. For the same compound, in the assay on Trypanosoma cruzi [4], the result was Active.

`Cc1c(CNc2ccc3ccccc3c2)no[n+]1[O-]`: the inhibition in assay [1] was 0%; in assay [2], 92%. In addition, in assay [3], the Ratio is greater than 4. Moreover, the result in the assay on Trypanosoma cruzi [4] was Active.

Take `COc1ccc(CCNC(=O)N/N=C/c2ccc([N+](=O)[O-])o2)cc1OC`: the inhibition worked out at 76% in assay [1] and 100% in assay [2]. For the same compound, in assay [3], the Ratio was greater than 4. Further, in the assay on Trypanosoma cruzi [4], the outcome was Active.

In the case of `NC(=O)N/N=C/c1ccc(OCc2ccc3no[n+]([O-])c3c2)cc1`, the inhibition in assay [1] turned out to be 36%; in assay [2], 82%. In addition, the Ratio in assay [3] was greater than 4. For the same compound, in the assay with Trypanosoma cruzi [4], the outcome was Active.

For `[O-][n+]1onc2ccc(/C=C/c3cccs3)cc21`, the inhibition in assay [1] amounted to 27%; in assay [2], 73%. The Ratio in assay [3] was greater than 4. The outcome in the assay on Trypanosoma cruzi [4] was Active.

As for `[O-][n+]1onc2ccc(/C=C/Sc3ccc(F)cc3)cc21`, the inhibition turned out to be 47% in assay [1] and 88% in assay [2]. Besides, the Ratio in assay [3] was greater than 4. In addition, the result in the assay on Trypanosoma cruzi [4] was Active.

Regarding `[O-][n+]1onc(-c2ccccc2)c1CNc1cccc2ccccc12`, the pIC50 in the assay on Trypanosoma cruzi [5] was less than 4.60. The inhibition in assay [1] is 45%; in assay [2] it was 72%. Further, the Ratio in assay [3] is greater than 4. Besides, the inhibition of growth at 25 µM in the assay with Trypanosoma cruzi [4] stood at 24.7%.

In the case of `O=C1C(=Cc2ccc([N+](=O)[O-])cc2)C(=O)N(Cc2ccccc2)S(=O)(=O)N1Cc1ccccc1`, the inhibition in assay [1] was found to be 28%; in assay [2], 74%. In assay [3], the Ratio is greater than 4. In the assay on Trypanosoma cruzi [4], the outcome was Active.

Regarding `NC(=S)N/N=C/c1ccc([N+](=O)[O-])o1`, the results for the inhibition in assay [1] and in assay [2] were 57% and 85%, respectively. Further, the Ratio in assay [3] was greater than 4. Besides, the outcome in the assay on Trypanosoma cruzi [4] was Active.

Turning to `O=C(N/N=C/c1ccc([N+](=O)[O-])o1)Nc1cccc2ccccc12`, the values for the inhibition in assay [1] and in assay [2] were 20% and 82%, respectively. Further, the Ratio in assay [3] is greater than 4. Besides, the result in the assay with Trypanosoma cruzi [4] was Active.

Consider `c1ccc(-c2nsc(-c3ccccc3)n2)cc1`, for which the pIC50 with Trypanosoma cruzi [5] was 4.60. Moreover, the inhibition in assay [1] was 45%; in assay [2], 74%. For the same compound, the Ratio in assay [3] is greater than 4. Also, the inhibition of growth at 25 µM with Trypanosoma cruzi [4] is 50%.

Turning to `CCOC(=O)c1nc(-c2cc(C(C)(C)C)c(O)c(C(C)(C)C)c2)ns1`, the inhibition in assay [1] was 65%; in assay [2], 87%. Besides, in assay [3], the Ratio is greater than 4. Besides, the result in the assay with Trypanosoma cruzi [4] was Active.

With `CC1=CC(=N/O)/C(=N\O)C=C1`, in the assay on Trypanosoma cruzi [5], the pIC50 was 4.60. Also, the inhibition turned out to be 49% in assay [1] and 85% in assay [2]. Further, in assay [3], the Ratio was greater than 4. The inhibition of growth at 25 µM in the assay on Trypanosoma cruzi [4] is 50%.

As for `Nc1ccc(-c2ccccc2)cc1[N+](=O)[O-]`, the inhibition in assay [1] turned out to be 47%; in assay [2], 93%. The Ratio in assay [3] is greater than 4.

For the compound `Cc1c(/C=N/NC(N)=S)no[n+]1[O-]`, in the assay with Trypanosoma cruzi [5], the pIC50 is less than 4.60. The inhibition was found to be 56% in assay [1] and 87% in assay [2]. In assay [3], the Ratio was greater than 4. In addition, in the assay with Trypanosoma cruzi [4], the inhibition of growth at 25 µM worked out at 24.7%.

Turning to `CCCCNC(=O)N/N=C/c1ccc([N+](=O)[O-])o1`, the inhibition in assay [1] turned out to be 17%; in assay [2], 0%. Besides, the Ratio in assay [3] was greater than 4. Besides, the outcome in the assay on Trypanosoma cruzi [4] was Active.

`[O-][n+]1onc2ccc(/C=N/N=C/c3cc(Br)ccc3O)cc21`: the inhibition in assay [1] came to 0%; in assay [2] it was 100%. Further, the Ratio in assay [3] is greater than 4. The result in the assay with Trypanosoma cruzi [4] was Active.

For the compound `O=C(N/N=C/c1ccc([N+](=O)[O-])o1)Nc1ccc2ccccc2c1`, the inhibition worked out at 32% in assay [1] and 100% in assay [2]. Further, the Ratio in assay [3] was greater than 4. Besides, the result in the assay on Trypanosoma cruzi [4] was Active.

For `O=[N+]([O-])c1ccc(/C=N/NC(=S)Nc2ccccc2)s1`, the inhibition was found to be 25% in assay [1] and 100% in assay [2]. The Ratio in assay [3] was greater than 4. In addition, the outcome with Trypanosoma cruzi [4] was Active.

On to `O=C(N/N=C/C=C/c1ccc([N+](=O)[O-])o1)Nc1ccc2ccccc2c1`, for which the inhibition in assay [1] is 47%; in assay [2], 100%. Further, the Ratio in assay [3] is greater than 4. Also, in the assay on Trypanosoma cruzi [4], the result was Active.

Consider `C/C(=C\c1ccc(Br)cc1)[N+](=O)[O-]`, for which the results for the inhibition in assay [1] and in assay [2] were 0% and 95%, respectively. The Ratio in assay [3] is greater than 4. In addition, the outcome in the assay with Trypanosoma cruzi [4] was Active.

`CCCCCCN1C(=O)C(=Cc2ccc([N+](=O)[O-])cc2)C(=O)N(CCCCCC)S1(=O)=O`: the inhibition is 26% in assay [1] and 98% in assay [2]. The Ratio in assay [3] was greater than 4. The result with Trypanosoma cruzi [4] was Active.

Turning to `O=[N+]([O-])c1ccc(/C=C/C=N/NC(=S)Nc2ccccc2)o1`, the inhibition in assay [1] was 75%; in assay [2], 100%. In assay [3], the Ratio was greater than 4. In the assay on Trypanosoma cruzi [4], the outcome was Active.

As to `C=CCNC(=S)N/N=C\c1ccccc1OCc1ccc2no[n+]([O-])c2c1`, the inhibition in assay [1] was 45%; in assay [2], 75%. In addition, the Ratio in assay [3] was greater than 4. The result with Trypanosoma cruzi [4] was Active.

Turning to `O=C1C(=Cc2ccc([N+](=O)[O-])cc2)C(=O)N(CCc2ccccc2)S(=O)(=O)N1CCc1ccccc1`, the inhibition turned out to be 58% in assay [1] and 85% in assay [2]. Further, the Ratio in assay [3] was greater than 4. The outcome with Trypanosoma cruzi [4] was Active.

In the case of `[O-][n+]1onc2ccc(/C=C/c3ccc4c(c3)OCO4)cc21`, the inhibition was 21% in assay [1] and 70% in assay [2]. Moreover, the Ratio in assay [3] is greater than 4. Besides, the outcome in the assay with Trypanosoma cruzi [4] was Active.

With `O=[N+]([O-])c1ccc2c(c1)c(OCc1ccccc1)nn2CCOCCN1CCN(C/C=C/c2ccccc2)CC1`, the inhibition in assay [2] turned out to be 18%. Besides, in assay [3], the Ratio is greater than 4. Further, the outcome with Trypanosoma cruzi [4] was Active.

`O=C(Cn1ccnc1[N+](=O)[O-])NCc1ccccc1` [BENZNIDAZOLE]: the pIC50 in the assay with Trypanosoma cruzi [5] is 5.13. Moreover, the inhibition in assay [2] was 18%. Also, the Ratio in assay [3] is greater than 4. The outcome with Trypanosoma cruzi [4] was Active.

`O=S(=O)(NCc1ccccc1)NCc1ccccc1` yielded an inhibition in assay [2] of 76%. The Ratio in assay [3] is greater than 4. Moreover, the result in the assay with Trypanosoma cruzi [4] was Active.

In the case of `CCOC(=O)c1[nH]c(=O)n(CCc2ccccc2)c1C`, the inhibition in assay [2] is 0%. Moreover, the Ratio in assay [3] was greater than 4. Besides, the result in the assay on Trypanosoma cruzi [4] was Active.

Regarding `O=C1CC(=O)N(CCc2ccccc2)S(=O)(=O)N1CCc1ccccc1`, the inhibition in assay [2] came to 0%. Also, the Ratio in assay [3] is greater than 4. In addition, the result in the assay with Trypanosoma cruzi [4] was Active.

The compound `CCCCCCNC(=O)N/N=C/c1c(-c2ccccc2)no[n+]1[O-]` showed an inhibition in assay [2] of 4%. The Ratio in assay [3] is greater than 4. In the assay on Trypanosoma cruzi [4], the outcome was Active.

On to `O=C(/C=C/c1cccs1)c1ccccc1O`, for which the inhibition in assay [2] is 25%. Also, the Ratio in assay [3] is greater than 4. Moreover, the outcome in the assay on Trypanosoma cruzi [4] was Active.

With `O=C(c1ccc2no[n+]([O-])c2c1)N1CCOCC1`, the inhibition in assay [2] amounted to 7%. Besides, the Ratio in assay [3] is greater than 4. The outcome in the assay on Trypanosoma cruzi [4] was Active.

Turning to `[O-][n+]1onc2ccc(/C=C/c3ccc4nonc4c3)cc21`, the inhibition was determined as 13% in assay [1] and 80% in assay [2]. The Ratio in assay [3] was greater than 4. The result with Trypanosoma cruzi [4] was Active.

As for `CCCCCCNC(=O)N/N=C/c1ccc([N+](=O)[O-])s1`, the inhibition in assay [2] was 14%. Besides, in assay [3], the Ratio is greater than 4. Besides, the outcome in the assay on Trypanosoma cruzi [4] was Active.
